# Screening data deposited in PubChem BioAssay by several laboratories.
# N-glyco inh – increase of ERlucT glycosylation luciferase signal, primary screen, N-linked glycosylation inhibitor project, D54 ERlucT cells, luminescence, set 2; D54 ERlucT glycosylation luciferase reporter, 24 h; percent of 100 nM tunicamycin response; reporter increase, % at 12.5 µM; actives 0.23% (n = 360,000); AID 588692, 2011;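 active means mean luciferase reporter signal, scaled so untreated is 0 and the glycosylation-blocking control 100, at or above a set limit in every replicate; inconclusive means mean reaches the limit but not every replicate does; inactive means mean below the limit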;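 further: luciferase carries N-glycosylation sites so blocking glycosylation raises the light; 0% = median of neutral control wells and 100% = median of 100 nM tunicamycin wells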
# T cell modulator – modulators of CD8 T cell-vesicle binding, primary screen, mouse 2C CD8+ T cells, flow cytometry | 2C CD8+ T cell-vesicle binding; hits give low values | response (vesicle binding), % at 7 µM | actives 0.068% (n = 330,000) | AID 2052, 2009;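 active means response, share of CD8 T cells binding vesicles, and their 90th percentile fluorescence all below set limits, cut at about 80% in these data, passing the limit was not always enough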;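 further: values below 100% mean blocked vesicle binding to the CD8+ T cells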
#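 Assay system: 2C TCR transgenic mouse naive CD8+ T cells, MACS-purified | Read-out: CD8+ gate FL2 mean fluorescence as % of same-row positive control | Signal: High-throughput flow cytometry with anti-B7-1 and anti-CD8 staining | Timing: Binding step 1.5 h, 37 °C, antibody labelling 20 min, ice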
# ALR inh – inhibitors of human ALR sulfhydryl oxidase, primary screen, biochemical, H2O2 detection, HRP-luminol luminescence, single point; inhibition, % (concentration not given with the values); actives 3.8% (n = 290,000); FAD-linked sulfhydryl oxidase ALR (Homo sapiens), P55789; AID 485317, 2010; purified ALR, DTT oxidation;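 active means mean replicate inhibition above about 79%, with every replicate also reaching it, limit read from the data; inconclusive means only one of the two criteria met; inactive means mean below limit and not every replicate reaching it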
# Target sequence (P55789 whole entry, looked up): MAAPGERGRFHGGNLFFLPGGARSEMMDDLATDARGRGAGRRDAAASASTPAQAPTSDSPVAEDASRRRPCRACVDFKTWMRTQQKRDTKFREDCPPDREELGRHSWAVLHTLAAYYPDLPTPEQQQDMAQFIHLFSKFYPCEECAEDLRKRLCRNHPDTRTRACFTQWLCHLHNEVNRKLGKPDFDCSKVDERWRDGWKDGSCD
# Numbers without * were called inactive; i = inactive; ? = inconclusive; nt = no result given. Many of the other results were omitted from the sample, so hits are more common in it than they were.
SMILES,N-glyco inh,T cell modulator,ALR inh
CC(=O)N1c2cc3ccccc3cc2N(C(C)=O)c2cc3ccccc3cc21,5.8,nt,nt
COc1cccc(CNC(=O)C2CCN(S(=O)(=O)c3ccc(-n4cnnn4)cc3)CC2)c1,-0.2,588.3,nt
CCCOC(=O)c1ccc(Oc2cn[nH]c2-c2ccc(O)cc2O)cc1,-1.4,437.1,84.8*
Nc1ccc2nc(-c3cc(Cl)c(N)c(Cl)c3)[nH]c2c1,13.4,305.5,nt
O=C1NC(=O)/C(=C/c2cc3c(cc2Br)OCO3)S1,-2.3,317.6,96.5*
Cc1ccc(-c2nn3c(C)nnc3c3ccccc23)cc1S(=O)(=O)NCc1ccccc1,6.6,241.5,-12.3
Cc1csc(SCC(=O)Nc2ccccc2[N+](=O)[O-])n1,-0.3,143.4,-10.9
Cc1ccc(S(=O)(=O)n2cnc3ccccc32)cc1,-0.6,295.9,-8.2
Cc1cc(OC(=O)c2cc(C(F)(F)F)cc(C(F)(F)F)c2)c([N+](=O)[O-])c(=O)[nH]1,1.8,534.8,-0.7
CC(C)[C@H](NC(=O)N1CC(=O)Nc2ccccc21)C(=O)Nc1nccs1,1.6,400.3,90.6*
Cc1cc(C(=O)N2CCN(c3cc(Cl)ccc3C)CC2)on1,0.0,371.4,-16.8
CC(OC(=O)CCc1cc(C(C)(C)C)c(O)c(C(C)(C)C)c1)C(=O)NC1CC1 (stereo not given),-2.2,272.0,32.8
CCCCn1c(N)c(N(CCOC)C(=O)CC(NC(=O)c2ccccc2Cl)c2ccccc2)c(=O)[nH]c1=O (stereo not given),2.3,nt,nt
FC(F)(F)c1ccccc1-c1ccc2nncn2c1,2.7,nt,nt
CN(CCCC(=O)NCc1ccccc1)S(=O)(=O)c1ccc([N+](=O)[O-])cc1,1.5,399.2,16.2
Cc1nc(SCc2cccnc2)[nH]c(=O)c1C,1.6,485.4,98.6*
CCCn1c(C(C)Nc2nc(-c3ccc(Cl)c([N+](=O)[O-])c3)cs2)nc2cc(Cl)c(N3CCCCC3)cc21 (stereo not given),0.3,431.7,-3.4
S=c1[nH]c(-c2ccccc2)cn1/N=C/c1ccc(Br)cc1,1.4,i,-7.4
CNC(=O)COC(=O)/C=C/c1nc2ccccc2s1,-5.0,92.2,nt
O=C1NCCCC2c3cc(O)c4ccccc4c3OC12N1CCCCC1 (stereo not given),nt,355.0,-3.9
COc1ccc(CNC(=O)CSc2nn3c(=O)c(C(C)(C)C)nnc3s2)cc1OC,-2.3,649.6,11.1
COC(=O)/C=C/C(=O)N1CCN(c2ccccc2)CC1,-0.5,271.4,96.8*
Nc1nc(CN2CCN(C(=O)c3ccco3)CC2)nc(Nc2cccc(Cl)c2)n1,1.6,378.0,94.9*
Cc1cc(NC(=O)CSc2nc3[nH]c(=O)cc(O)c3s2)ccc1Br,1.8,nt,nt
COc1ccc(S(=O)(=O)N(C)CC(=O)N2CCN(c3ccccc3)CC2)cc1,-1.1,572.3,61.5
SMILES,N-glyco inh,T cell modulator,ALR inh
COc1ccccc1NC(=O)C(C)OC(=O)/C(=C/c1ccccc1)NC(C)=O (stereo not given),-0.2,271.0,14.3
CCN(CC)S(=O)(=O)c1cccc(-c2n[nH]c(=S)n2/N=C/c2ccc(OC(F)F)cc2)c1,3.0,405.4,97.7*
CCOCCn1c(CN2CCN(c3cccc(Cl)c3)CC2)nc2c1c(=O)n(C)c(=O)n2C,-1.1,159.6,nt
Cc1cccc(C)c1NC(=O)COC(=O)C1CC1,1.4,135.4,-0.9
COc1ccc(NC(=O)C(C)N=C2NS(=O)(=O)c3ccccc32)cc1S(N)(=O)=O (stereo not given),-1.6,416.8,-0.9
CS(=O)(=O)NNC(=O)c1csc(Cc2c(Cl)sc3ccc(Cl)cc23)n1,0.7,697.9,-0.8
CC1CCc2c(sc(NC(=O)c3ccccc3C(=O)O)c2C#N)C1 (stereo not given),0.8,142.9,96.8*
COc1c(C)cc(S(=O)(=O)NCc2ccco2)c(C)c1C,2.3,183.7,2.5
Cc1nnc(SCc2ccc(CSc3nnc(C)c(=O)[nH]3)cc2)[nH]c1=O,0.6,138.6,-7.5
COc1cc(C)ccc1OC(C)C(=O)Nc1ccc(N2CCCCC2)cc1 (stereo not given),-1.0,246.1,22.8
COc1ccc(-n2cnnc2SCc2cnc(-c3ccccc3)s2)cc1,0.3,330.5,98.5*
CCN(CC)C(=O)C1=C(C)N(Cc2ccc(F)cc2)C(=O)C(CC(=O)NCCCN(C)C)C1 (stereo not given),3.9,nt,nt
Cc1cccc(OCC(=O)NCc2nc(-c3ccccc3)no2)c1,1.0,0.0,6.9
Cc1ccc(S(=O)(=O)N2CCN(C(=O)COC(=O)CNC(=O)c3ccc(Cl)cc3Cl)CC2)cc1,-1.4,381.5,-6.5
COc1ccccc1OC(=O)CCN1c2ccccc2Sc2ccccc21,-1.2,222.4,88.4*
COc1cc(/C=C/C(=O)N[C@@H](Cc2c[nH]c3ccccc23)C(=O)O)ccc1O,-0.5,373.3,85.8*
O=[N+]([O-])c1cccc(CN2CCN(c3cccc4[nH]ccc34)CC2)c1,0.0,402.0,99.0*
CC(NC(=O)COc1ccccc1)C(c1ccccc1)N1CCN(C)CC1 (stereo not given),-2.8,432.1,97.9*
COC(=O)c1ccc(NC(=O)CSc2nn3c(=O)c(C)nnc3s2)cc1,2.0,561.2,93.2*
Cc1c(CCC(=O)NCC(=O)NCC(=O)O)c(=O)oc2cc3oc4c(c3cc12)CCCC4,0.4,152.7,nt
CC[C@H](C)[C@H]1CNC(=O)C(=O)N1CC1CCN(CC2CCC(C)CC2)CC1 (stereo not given in full),0.2,nt,nt
CC(Nc1ccc2c(c1)OCCO2)C(=O)N1c2ccccc2CC1C (stereo not given),-1.5,182.6,98.5*
CCOc1ccc2c(c1)nc(SCC(=O)c1ccc(Br)s1)n2C,24.8,508.7,22.5
Cc1ccc(S(=O)(=O)Nc2ccc(-c3cn4ccc(C)cc4n3)cc2)cc1,1.8,542.3,0.9
COc1ccc(NS(=O)(=O)c2ccc(N3CCCC3)c(NC(=S)Nc3cccc(S(=O)(=O)N(C)C)c3)c2)cc1,nt,185.6,0.3
SMILES,N-glyco inh,T cell modulator,ALR inh
COc1ccc(NC2CCCN(C(=O)c3csc(C(C)C)n3)C2)cc1 (stereo not given),0.7,337.9,99.5*
NC(=O)C1CCN(CC(=O)Nc2ccccc2Sc2ccccc2)CC1,-1.6,220.4,-1.3
COc1cc(-c2nc3cnccn3c2Nc2ccc(C(C)C)cc2)ccc1O,?,262.9,25.1
CC(=O)Nc1ccc(NC(=O)c2ccc(-c3ccc([N+](=O)[O-])cc3)o2)cc1,-4.1,223.2,-30.8
OCCNCC(O)CN1c2ccccc2Sc2ccccc21 (stereo not given),-1.7,164.2,99.2*
Cc1ccc(C(c2c(O)nc3n(c2=O)CCS3)c2c(O)nc3n(c2=O)CCS3)cc1,0.6,681.1,96.6*
COc1cc(/C=C(\C#N)c2nc3ccccc3s2)ccc1OCC(=O)Nc1ccccc1,71.4*,497.6,13.7
CCC(=O)NC(c1ccco1)c1cc(Cl)c2ccccc2c1O (stereo not given),5.8,0.0,57.9
CN(C)NC(=O)c1ccsc1NC(=O)c1ccc(S(=O)(=O)N2CCCC2)cc1,-1.7,172.3,86.8*
O=C1C2N=NN(CC(=O)N3N=C(c4ccccc4)CC3c3ccc([N+](=O)[O-])cc3)C2C(=O)N1c1ccccc1 (stereo not given),nt,304.4,1.9
Cc1[nH]c2ccc(C(=O)Nc3ccncc3)cc2c1C,2.3,100.1,nt
O=C(N/N=C/c1c[nH]c2ccccc12)c1ccc(O)c(O)c1,2.2,12.5,99.3*
Cc1ccc(S(=O)(=O)Nc2nc(C)c(C(=O)NN)s2)cc1,1.2,185.6,-5.7
COc1ccc(-c2cc3nc(C)cc(N4CCN(C(=O)c5cccnc5)CC4)n3n2)cc1,-1.6,nt,nt
